What was measured:
[1] = biological target: T1, Delta-type opioid receptor (Homo sapiens, UniProt P41143); test: Binding affinity against human opioid receptor delta 1 using [125I]-[D-Ala2]-deltorphin II as radioligand
Mu-type opioid receptor = Mu-type opioid receptor (Homo sapiens, UniProt P35372); test: Binding affinity against cloned human Opioid receptor mu 1 using [125I]FK33824 as radioligand
[2] = biological target: T1, Delta-type opioid receptor; test: Agonist potency was measured using GTP gamma-[35S] binding assay
[3] = Maximal efficacy (Emax value); assay type: functional
How it was run: (§1)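 GTPγ35S binding on P2 membranes of HEK-293S cells stably expressing human δ receptor (9.7 pmol/mg protein). Filtration after 1 h. Stimulated binding set with 3 µM SNC-80. %Emax from 3-parameter logistic fit.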

[4] = biological target: Kappa-type opioid receptor (Homo sapiens, UniProt P41145); test: Binding affinity against cloned human Opioid receptor kappa 1 using [125I]-D-Pro10-dynorphin A[1-11] as radioligand
Chain of Kappa-type opioid receptor (P41145 whole entry): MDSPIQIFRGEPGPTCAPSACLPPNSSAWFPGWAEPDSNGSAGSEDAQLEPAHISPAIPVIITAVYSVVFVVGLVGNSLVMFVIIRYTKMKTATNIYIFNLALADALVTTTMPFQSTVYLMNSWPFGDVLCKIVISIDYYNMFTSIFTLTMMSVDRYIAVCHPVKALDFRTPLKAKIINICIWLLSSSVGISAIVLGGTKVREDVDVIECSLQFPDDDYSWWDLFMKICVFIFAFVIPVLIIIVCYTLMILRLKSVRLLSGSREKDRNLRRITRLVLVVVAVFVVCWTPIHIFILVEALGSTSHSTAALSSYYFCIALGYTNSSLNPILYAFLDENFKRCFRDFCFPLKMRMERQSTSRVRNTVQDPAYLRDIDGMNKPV

[5] = Metabolic stability at a concentration of 100 uM in rat liver microsomes after 1 hr incubation; assay type: ADME
How it was run: (§2)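 Substrate at 10 or 100 µM final (1% DMSO) with rat liver microsomes (0.4 mg/mL protein), 1 mM NADPH, 100 mM phosphate pH 7.4, 37 °C with gentle shaking, in duplicate. Reaction started by NADPH and stopped at 0 and 60 min with ice-cold acetonitrile. After centrifugation, supernatant analysed by LC-MS for % parent remaining. Controls omitted microsomes or NADPH.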

[6] = Metabolic stability at a concentration of 10 uM in rat liver microsomes after 1 hr incubation; assay type: ADME; how it was run: as §2
[7] = Emax value was determined; how it was run: as §1

T1 sequence (P41143 whole entry): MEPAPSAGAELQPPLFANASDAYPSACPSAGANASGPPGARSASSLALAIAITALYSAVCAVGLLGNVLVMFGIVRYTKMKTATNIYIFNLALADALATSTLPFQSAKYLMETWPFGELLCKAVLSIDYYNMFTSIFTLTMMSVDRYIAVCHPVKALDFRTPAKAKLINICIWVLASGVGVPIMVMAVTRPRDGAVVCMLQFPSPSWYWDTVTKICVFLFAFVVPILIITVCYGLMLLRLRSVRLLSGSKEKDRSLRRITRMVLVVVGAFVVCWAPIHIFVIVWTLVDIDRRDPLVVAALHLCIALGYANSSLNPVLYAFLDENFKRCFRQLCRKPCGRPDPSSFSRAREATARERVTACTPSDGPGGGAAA
Chain of Mu-type opioid receptor (P35372 whole entry): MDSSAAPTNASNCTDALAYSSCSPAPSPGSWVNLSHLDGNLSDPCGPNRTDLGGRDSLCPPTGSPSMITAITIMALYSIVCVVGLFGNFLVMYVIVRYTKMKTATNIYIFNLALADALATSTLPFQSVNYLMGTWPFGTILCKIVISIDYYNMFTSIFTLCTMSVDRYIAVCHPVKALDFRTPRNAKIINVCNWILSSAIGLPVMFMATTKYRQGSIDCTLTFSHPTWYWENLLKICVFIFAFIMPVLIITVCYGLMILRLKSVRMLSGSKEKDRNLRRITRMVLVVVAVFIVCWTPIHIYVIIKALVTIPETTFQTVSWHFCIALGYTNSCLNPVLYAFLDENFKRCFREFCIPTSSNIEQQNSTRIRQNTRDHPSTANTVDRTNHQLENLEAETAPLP

Work on `CCN(CC)C(=O)c1ccc(C(c2cccc(OC)c2)N2CC(C)(C)NCC2C)cc1` (centres undefined) yielded an IC50 [1] of 0.00844 µM, an IC50 (Mu-type opioid receptor) of 0.62 µM and an EC50 [2] of 0.0104 µM. For the same compound, the Emax [3] was 100% and the IC50 [4] was > 10 µM.

Work on `CCN(CC)C(=O)c1ccc(C(c2ccc3ccccc3c2)N2CCNCC2)cc1` (centres undefined) yielded an IC50 [1] of 0.00763 µM, an IC50 (Mu-type opioid receptor) of 2.68 µM and an EC50 [2] of 0.05 µM. For the same compound, the Emax [3] was 110% and the IC50 [4] was > 10 µM.

For `CCN(CC)C(=O)c1ccc(C(c2ccccc2)N2CCN(C)CC2)cc1` (centres undefined), the IC50 [1] was 0.0404 µM, the IC50 (Mu-type opioid receptor) was > 10 µM and the EC50 [2] was 0.211 µM. For the same compound, the Emax [3] was 58% and the IC50 [4] was 6.97 µM.

Work on `COC(=O)c1ccc(C(c2ccccc2)N2CCNCC2)cc1` (centres undefined) yielded an IC50 [1] of 0.307 µM.

Compound `C=CCN1CCN(C(c2ccccc2)c2ccc(C(=O)N(CC)CC)cc2)CC1` (centres undefined) has an IC50 [1] of 0.0159 µM, an IC50 (Mu-type opioid receptor) of 5.06 µM and an EC50 [2] of 0.033 µM. For the same compound, the Emax [3] was 109% and the IC50 [4] was 7.57 µM.

Compound `CC(C)(O)c1ccc(C(c2ccccc2)N2CCNCC2)cc1` (centres undefined) has an IC50 [1] of 0.406 µM.

Work on `CCN(CC)C(=O)c1ccc(C(c2ccccc2)N2CCNCC2)cc1` (centres undefined) yielded a remaining at 1 h, 100 µM [5] of 89%, a remaining at 1 h, 10 µM [6] of 60% and an Emax [3] of 104%.

`NC(=O)c1ccc(C(c2ccccc2)N2CCNCC2)cc1` (centres undefined) gave an IC50 [1] of 0.509 µM.

Work on `CCN(CC)C(=O)c1ccc(C(c2ccc(C)cc2)N2CCNCC2)cc1` (centres undefined) yielded an IC50 [1] of 0.00842 µM, an IC50 (Mu-type opioid receptor) of 7.09 µM and an EC50 [2] of 0.0781 µM. For the same compound, the Emax [3] was 84% and the IC50 [4] was > 10 µM.

`CCNC(=O)c1ccc(C(c2ccccc2)N2CCNCC2)cc1` (centres undefined) gave an IC50 [1] of 0.175 µM.

For `CCN(CC)C(=O)c1ccc(C(c2cccc3ccccc23)N2CCNCC2)cc1` (centres undefined), the IC50 [1] was 0.00236 µM, the IC50 (Mu-type opioid receptor) was 0.777 µM and the EC50 [2] was 0.018 µM. The Emax [3] was 99% and the IC50 [4] was 4.91 µM.

With `CCN(CC)C(=O)c1ccc(C(c2ccnc3ccccc23)N2CCNCC2)cc1` (centres undefined) the IC50 [1] was 0.132 µM.

In the case of `CCN(CC)C(=O)c1ccc(C(c2ccccc2)N2CCCNCC2)cc1` (centres undefined), the IC50 [1] is reported as 0.0196 µM, the IC50 (Mu-type opioid receptor) is reported as 2.29 µM and the EC50 [2] is reported as 0.303 µM. The Emax [3] was 96% and the IC50 [4] was 4.53 µM.

With `CCN(CC)C(=O)c1ccc(C(c2ccc(OC)cc2)N2CCNCC2)cc1` (centres undefined) the IC50 [1] was 0.00813 µM, the IC50 (Mu-type opioid receptor) was 4.54 µM and the EC50 [2] was 0.187 µM. The Emax [3] was 90% and the IC50 [4] was > 10 µM.

For `CCN(CC)Cc1ccc(C(c2ccccc2)N2CCNCC2)cc1` (centres undefined), the IC50 [1] was 0.555 µM.

Work on `CCN(CC)C(=O)c1ccc(C(c2cccc(OC)c2)N2CCNCC2)cc1` (centres undefined) yielded an IC50 [1] of 0.0248 µM, an IC50 (Mu-type opioid receptor) of 5.29 µM and an EC50 [2] of 0.042 µM. The Emax [3] was 109% and the IC50 [4] was > 10 µM.

For `CCN(CC)C(=O)c1ccc(C(c2ccccc2)N(C)CCNC)cc1` (centres undefined), the IC50 [1] was 0.0916 µM, the IC50 (Mu-type opioid receptor) was 6.97 µM and the IC50 [4] was > 10 µM.

Compound `c1ccc(C(c2ccc(-c3nnn[nH]3)cc2)N2CCNCC2)cc1` (centres undefined) has an IC50 [1] of 0.25 µM.

Compound `CCN(CC)C(=O)c1ccc(C(c2cccc3cnccc23)N2CCNCC2)cc1` (centres undefined) has an IC50 [1] of 0.00411 µM, an IC50 (Mu-type opioid receptor) of 1.48 µM and an EC50 [2] of 0.0546 µM. The Emax [3] was 106% and the IC50 [4] was > 10 µM.

With `CCC(CC)C(=O)c1ccc(C(c2ccccc2)N2CCNCC2)cc1` (centres undefined) the IC50 [1] was 0.1 µM.

In the case of `CC(=O)c1ccc(C(c2ccccc2)N2CCNCC2)cc1` (centres undefined), the IC50 [1] is reported as 1.05 µM.

Compound `CCN(CC)C(=O)c1ccc(C(c2cccc3c2OC(C)(C)C3)N2CCNCC2)cc1` (centres undefined) has a remaining at 1 h, 100 µM [5] of 93%, an IC50 [1] of 0.00115 µM and a remaining at 1 h, 10 µM [6] of 43%. The IC50 (Mu-type opioid receptor) was 0.785 µM, the EC50 [2] was 0.0071 µM and the Emax [3] was 101%. The IC50 [4] was > 7.6 µM.

`C=CCN1C[C@H](C)N([C@H](c2ccc(C(=O)N(CC)CC)cc2)c2cccc(OC)c2)C[C@H]1C` gave an Emax [3] of 100%.

`CCN(CC)C(=O)c1ccc(C(c2ccccc2)N2CCCCC2)cc1` (centres undefined) showed an IC50 [1] of 2.23 µM.

Work on `CCN(CC)C(=O)c1ccc(C(c2ccc(Cl)cc2)N2CCNCC2)cc1` (centres undefined) yielded an IC50 [1] of 0.0193 µM, an IC50 (Mu-type opioid receptor) of 5.33 µM and an EC50 [2] of 0.113 µM. The Emax [3] was 107% and the IC50 [4] was > 10 µM.

`CCN(CC)C(=O)c1ccc(C(c2ccc3cc[nH]c3c2)N2CCNCC2)cc1` (centres undefined) showed an IC50 [1] of 0.00681 µM, an IC50 (Mu-type opioid receptor) of 2.22 µM and an EC50 [2] of 0.0449 µM. The Emax [3] was 105% and the IC50 [4] was 3.97 µM.

With `CCN(CC)C(=O)c1ccc(C(c2ccccc2)N2CCN(CC3CC3)CC2)cc1` (centres undefined) the IC50 [1] was 0.0353 µM, the IC50 (Mu-type opioid receptor) was 2.4 µM and the IC50 [4] was > 5.6 µM.

For `CCN(CC)C(=O)c1ccc(C(C2CCCCC2)N2CCNCC2)cc1` (centres undefined), the IC50 [1] was 0.0984 µM, the IC50 (Mu-type opioid receptor) was 0.185 µM and the IC50 [4] was 0.724 µM.

In the case of `CCN(CC)C(=O)c1ccc(C(c2ccc3ncccc3c2)N2CCNCC2)cc1` (centres undefined), the IC50 [1] is reported as 0.0616 µM.

In the case of `CN(C)C(=O)c1ccc(C(c2ccccc2)N2CCNCC2)cc1` (centres undefined), the IC50 [1] is reported as 0.0604 µM.

`CCN(CC)C(=O)c1ccc(C(c2cccc(OC)c2)N2CC(C)NCC2(C)C)cc1` (centres undefined) gave an IC50 [1] of 0.0533 µM, an IC50 (Mu-type opioid receptor) of 0.284 µM and an EC50 [2] of 0.273 µM. For the same compound, the Emax [3] was 94% and the IC50 [4] was > 10 µM.

Compound `CCN(CC)S(=O)(=O)c1ccc(C(c2ccccc2)N2CCNCC2)cc1` (centres undefined) has an IC50 [1] of 0.0379 µM, an EC50 [2] of 0.635 µM and an Emax [3] of 110%.

Compound `CCN(CC)C(=O)c1ccc(C(c2cccc3cccnc23)N2CCNCC2)cc1` (centres undefined) has a remaining at 1 h, 100 µM [5] of 83%, an IC50 [1] of 0.00051 µM and a remaining at 1 h, 10 µM [6] of 52%. The IC50 (Mu-type opioid receptor) was 0.632 µM, the EC50 [2] was 0.0036 µM and the Emax [3] was 104%. The IC50 [4] was 7.02 µM.

Work on `N#Cc1ccc(C(c2ccccc2)N2CCNCC2)cc1` (centres undefined) yielded an IC50 [1] of 1.29 µM.

For `CCN(CC)C(=O)c1ccc(C(c2ccc3cccnc3c2)N2CCNCC2)cc1` (centres undefined), the IC50 [1] was 0.0011 µM, the IC50 (Mu-type opioid receptor) was 1.02 µM and the EC50 [2] was 0.00686 µM. For the same compound, the IC50 [4] was 3.16 µM and the Emax [7] was 100%.

With `CN1CCc2cc(-c3ccc(C(c4ccccc4)N4CCNCC4)cc3)ccc2C1=O` (centres undefined) the IC50 [1] was 1.65 µM.

For `C=CCN1C[C@H](C)N([C@H](c2ccc(C(=O)N(CC)CC)cc2)c2cccc(O)c2)C[C@H]1C`, the remaining at 1 h, 100 µM [5] was 59%, the remaining at 1 h, 10 µM [6] was 4% and the IC50 (Mu-type opioid receptor) was 0.0021 µM. It also gave an EC50 [2] of 0.00012 µM, an Emax [3] of 98% and an IC50 [4] of 0.02 µM.

In the case of `CCN(CC)C(=O)c1ccc(C(c2ccccc2)N2CCOCC2)cc1` (centres undefined), the IC50 [1] is reported as > 10 µM.

For `CCN(CC)C(=O)c1ccc(C(c2ccccc2)C2CCNCC2)cc1` (centres undefined), the IC50 (Mu-type opioid receptor) was > 10 µM, the Emax [3] was 97% and the IC50 [4] was > 10 µM.

In the case of `CCN(CC)C(=O)c1ccc(C(c2ccccc2)N2CCN(C(C)=O)CC2)cc1` (centres undefined), the IC50 [1] is reported as > 2 µM.

Work on `O=C(O)c1ccc(C(c2ccccc2)N2CCNCC2)cc1` (centres undefined) yielded an IC50 [1] of 0.41 µM.

Compound `CCN(CC)C(=O)c1ccc(C(c2cccc(F)c2)N2CCNCC2)cc1` (centres undefined) has an IC50 [1] of 0.0045 µM, an IC50 (Mu-type opioid receptor) of 5.65 µM and an EC50 [2] of 0.0533 µM. For the same compound, the Emax [3] was 97% and the IC50 [4] was > 10 µM.

In the case of `CCCCN1CCN(C(c2ccccc2)c2ccc(C(=O)N(CC)CC)cc2)CC1` (centres undefined), the IC50 [1] is reported as 0.0286 µM, the IC50 (Mu-type opioid receptor) is reported as 0.486 µM and the IC50 [4] is reported as > 10 µM.

From ChEMBL document CHEMBL1133468, “New diarylmethylpiperazines as potent and selective nonpeptidic delta opioid receptor agonists with increased In vitro metabolic stability” (J Med Chem, 2000)
